Measurements: ChEMBL document CHEMBL4138089, “Novel Imidazo[4,5-c][1,2,6]thiadiazine 2,2-dioxides as antiproliferative trypanosoma cruzi drugs: Computational screening from neural network, synthesis and in vivo biological properties” (Eur J Med Chem, 2017)
pIC50: −log10 of the molar value. Activity calls are given as the source filed them. The calls are words filed in the database; no cut-off is given here.

How the values were obtained:
[1] = system: Trypanosoma cruzi; assay: Antitrypanosomal activity against Trypanosoma cruzi clone CL B5 amastigotes harboring lacZ infected in mouse NCTC-929 cells after 7 days by beta-galactosidase reporter gene assay; type: functional, organism-based; details: clone CL B5, NCTC-929, 168 h
How it was run: (§1)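 NCTC-929 fibroblasts seeded 10,000 cells/well in MEM, attached 2-3 h at 37°C, 5% CO2, then infected with NCTC-929-derived CL-B5 lacZ trypomastigotes (1:6 cells:parasites) for 24 h at 33°C. Washed in PBS, drug in DMSO added in fresh medium, 7 days at 33°C. CPRG (400 µM, pH 7.4, 3% Triton X-100) added, 3 h at 37°C, A595. PGIa computed against infected untreated wells after subtracting uninfected-cell background. IC50a derived from PGIa.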

[2] = system: Trypanosoma cruzi; assay: Growth inhibition of Trypanosoma cruzi clone CL B5 amastigotes harboring lacZ derived from infected mouse NCTC-929 cells at 25 uM after 7 days by beta-galactosidase reporter gene assay relative to control; type: functional; details: clone CL B5, NCTC-929, 168 h, read-out: GI; how it was run: as §1
[3] = system: L929; assay: Cytotoxicity against mouse NCTC-929 cells assessed as reduction in cell viability after 48 hrs by resazurin dye-based assay; details: L929, 48 h
How it was run: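 NCTC-929 fibroblasts, 15,000 cells/well in MEM, attached 3 h at 37°C/5% CO2, then compounds in fresh medium 48 h. Resazurin (2 mM stock in PBS, pH 7.0) added for 3 h more; fluorescence ex 535/em 590 nm. Growth and medium controls on each plate.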

[4] = Selectivity index, ratio of IC50 for mouse NCTC-929 cells to IC50 for Trypanosoma cruzi clone CL B5 epimastigotes; type: toxicity; details: read-out: Ratio IC50
[5] = system: Trypanosoma cruzi; assay: Growth inhibition of Trypanosoma cruzi clone CL B5 epimastigotes at 25 uM after 72 hrs by beta-galactosidase reporter gene assay relative to control; type: functional; details: clone CL B5, 72 h, read-out: GI
[6] = system: Trypanosoma cruzi; assay: Antitrypanosomal activity against Trypanosoma cruzi Tulahuen 2 epimastigotes after 5 days; type: functional, organism-based; details: Tulahuen 2, 120 h
[7] = system: Trypanosoma cruzi; assay: Growth inhibition of Trypanosoma cruzi Tulahuen 2 epimastigotes at 25 uM after 5 days relative to control; type: functional; details: Tulahuen 2, 120 h, read-out: GI
[8] = Selectivity index, ratio of IC50 for mouse J774 cells to IC50 for Trypanosoma cruzi Tulahuen 2 epimastigotes; type: toxicity; details: J774 cells versus Trypanosoma cruzi Tulahuen 2 epimastigotes, read-out: Ratio IC50
[9] = system: J774; assay: Cytotoxicity against mouse J774 cells assessed as reduction in cell viability after 48 hrs by MTT assay; type: cell-based; details: J774, 48 h
How it was run: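 J774 macrophages, 37°C, 5% CO2, 48 h with compounds in DMSO at 100, 200 and 400 μM. Viability from mitochondrial activity by MTT/formazan.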

[10] = target: Cruzipain (Trypanosoma cruzi, UniProt P25779); assay: Inhibition of Trypanosoma cruzi cruzipain using Bz-Pro-Phe-Arg-p-NA as a chromogenic substrate preincubated for 10 mins followed by substrate addition measured for 5 mins by spectrophotometry
Sequence of Cruzipain (P25779 whole entry): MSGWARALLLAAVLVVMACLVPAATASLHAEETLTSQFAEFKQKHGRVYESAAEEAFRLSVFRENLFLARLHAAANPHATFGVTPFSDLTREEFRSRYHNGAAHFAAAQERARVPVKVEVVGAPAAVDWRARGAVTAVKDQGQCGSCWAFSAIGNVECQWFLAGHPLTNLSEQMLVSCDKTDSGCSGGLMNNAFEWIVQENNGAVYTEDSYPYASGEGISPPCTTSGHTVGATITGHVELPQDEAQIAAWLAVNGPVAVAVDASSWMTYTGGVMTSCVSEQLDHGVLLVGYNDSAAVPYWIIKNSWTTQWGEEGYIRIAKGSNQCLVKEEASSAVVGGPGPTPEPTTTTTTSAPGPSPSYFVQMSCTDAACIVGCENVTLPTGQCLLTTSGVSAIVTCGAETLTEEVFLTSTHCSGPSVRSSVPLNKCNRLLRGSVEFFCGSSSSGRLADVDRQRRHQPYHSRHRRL
How it was run: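 Cruzipain preincubated 10 min at ambient temperature in 50 mM Tris-HCl pH 7.6 with 10 mM mercaptoethanol and 25, 50 or 100 μM inhibitor (DMSO). Controls carry the same DMSO level and define 100% activity.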

[11] = system: Trypanosoma cruzi; assay: Antitrypanosomal activity against bloodstream forms of Trypanosoma cruzi Y infected in NMRI mouse assessed as mouse survival at 100 mg/kg, po administerd for 5 consecutive days starting from day 5 post infection; details: 720 h
[12] = system: Salmonella typhimurium; assay: Genotoxicity in Salmonella typhimurium TA98 up to 500 ug/plate in absence of mouse liver S9 fraction by Ames test; type: toxicity, organism-based; details: salmonella enterica subsp. enterica serovar typhimurium
How it was run: (§2)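 TA98 by direct plate incorporation on minimal glucose agar with Vogel-Bonner E; toxicity to the strain checked first. Compounds in DMSO, in triplicate, top dose 500 µg/plate; ± Aroclor-induced mouse liver S9 (500 µL). Positive controls 4-nitro-o-phenylenediamine 20.0 µg/plate (no S9), 2-aminofluorene 10.0 µg/plate (S9); DMSO negative. Manual revertant counts, mean of two experiments ±SD; mutagenic if ≥2× negative control at two consecutive doses.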

[13] = system: Salmonella typhimurium; assay: Genotoxicity in Salmonella typhimurium TA98 up to 500 ug/plate in presence of mouse liver S9 fraction by Ames test; type: toxicity, organism-based; details: salmonella enterica subsp. enterica serovar typhimurium; how it was run: as §2
[14] = system: Trypanosoma cruzi; assay: Antitrypanosomal activity against Trypanosoma cruzi clone CL B5 epimastigotes at 25 uM after 72 hrs by beta-galactosidase reporter gene assay; type: functional, organism-based; details: clone CL B5, 72 h
[15] = system: Mus musculus; assay: Antitrypanosomal activity against bloodstream forms of Trypanosoma cruzi Y infected in NMRI mouse assessed as decrease in number of blood trypomastigotes at 100 mg/kg, po administerd for 5 consecutive days starting from day 5 post infection measured from 4th day of treatment; type: functional, organism-based
[16] = target: Cruzipain (Trypanosoma cruzi) (UniProt P25779); assay: Inhibition of Trypanosoma cruzi cruzipain at 100 uM using Bz-Pro-Phe-Arg-p-NA as a chromogenic substrate preincubated for 10 mins followed by substrate addition measured for 5 mins by spectrophotometer relative to control
Sequence of Cruzipain (Trypanosoma cruzi) (P25779 123-467 limits assumed): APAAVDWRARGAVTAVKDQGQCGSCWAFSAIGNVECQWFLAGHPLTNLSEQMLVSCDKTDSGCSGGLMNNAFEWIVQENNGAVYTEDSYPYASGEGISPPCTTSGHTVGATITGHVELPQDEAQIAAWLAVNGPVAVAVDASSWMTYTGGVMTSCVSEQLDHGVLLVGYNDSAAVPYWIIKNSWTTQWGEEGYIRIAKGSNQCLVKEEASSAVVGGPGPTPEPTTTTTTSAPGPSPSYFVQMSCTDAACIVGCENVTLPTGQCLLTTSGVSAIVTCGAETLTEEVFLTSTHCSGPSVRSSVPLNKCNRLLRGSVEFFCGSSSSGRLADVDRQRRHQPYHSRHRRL
How it was run: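 Cruzipain preincubated 10 min at ambient temperature in 50 mM Tris-HCl pH 7.6 with 10 mM mercaptoethanol and 25, 50 or 100 μM inhibitor (DMSO). Bz-Pro-Phe-Arg-p-NA then added at 150 μM final, A410 followed for 5 min. Controls carry the same DMSO level and define 100% activity.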

SMILES	inhibition of growth at 25 µM [5] [%]	pIC50 [6]	inhibition of growth at 25 µM [7] [%]	selectivity ratio [8]	other results
O=C(Cn1ccnc1[N+](=O)[O-])NCc1ccccc1 [BENZNIDAZOLE]	49				pIC50 [1]: 6.10; inhibition of growth at 25 µM [2]: 100%; pIC50 [3]: < 3.59; selectivity ratio [4]: > 9.4
NC1=NS(=O)(=O)Nc2nc(-c3ccc([N+](=O)[O-])o3)[nH]c21		< 4.60	31.3		
CN(C)c1ccc(-c2nc3c([nH]2)C(N)=NS(=O)(=O)N3)cc1		4.55	42.8		
NC1=NS(=O)(=O)Nc2nc(C3CCOC3)[nH]c21 (stereo unspecified)		4.69	56.4		
NC1=NS(=O)(=O)Nc2nc(C3CCCC3)[nH]c21		4.54	42.2		
NC1=NS(=O)(=O)Nc2nc(-c3cccnc3)[nH]c21		< 4.60	37.5		
CN1c2nc(-c3ccsc3)[nH]c2C(N)=NS1(=O)=O		4.58	46.3		
NC1=NS(=O)(=O)N(Cc2ccccc2)c2nc(-c3ccccc3)n(Cc3ccccc3)c21	60.8	5.35	100	22	pIC50 [9]: 4.00; pIC50 [10]: 4.09; inhibition of growth at 25 µM [2]: 90.2%; survival at 100 mg/kg [11]: 87.5%; pIC50 [3]: > 4.19; Activity [12]: Non-Toxic; selectivity ratio [4]: < 17.8; Activity [13]: Non-Toxic; pIC50 [14]: 5.44; Activity [15]: Active
NC1=NS(=O)(=O)N(Cc2ccc(Cl)cc2)c2nc(-c3ccccc3F)[nH]c21	42.1	5.15	86.3	< 14.2	pIC50 [9]: > 4.00; pIC50 [10]: 4.07; pIC50 [14]: < 4.60
CCc1nc2c([nH]1)C(N)=NS(=O)(=O)N2		4.55	43		
NC1=NS(=O)(=O)N(Cc2ccc(Cl)cc2)c2nc(C3CCCCC3)[nH]c21		< 4.60	0		
NC1=NS(=O)(=O)Nc2nc(CCc3ccccc3)[nH]c21	51.1	4.94	73.6	> 34.8	pIC50 [9]: < 3.40; inhibition [16]: 39%; pIC50 [3]: < 3.59; selectivity ratio [4]: > 14.6; pIC50 [14]: 4.76
NC1=NS(=O)(=O)Nc2nc(-c3ccsc3)[nH]c21		4.65	51.3		
Cc1nc2c([nH]1)C(N)=NS(=O)(=O)N2		< 4.60	38.7		
NC1=NS(=O)(=O)N(Cc2ccccc2)c2nc(C3CCCCC3)n(Cc3ccccc3)c21		4.54	45.7		
NC1=NS(=O)(=O)Nc2[nH]c(-c3ccccc3)nc21		< 4.60	39.6		
NC1=NS(=O)(=O)Nc2nc(-c3ccccc3F)[nH]c21		4.69	57.8		
CC1CS(=O)(=O)CCN1/N=C/c1ccc([N+](=O)[O-])o1 (stereo unspecified) [NIFURTIMOX]	82.2			41	pIC50 [1]: > 6.30; inhibition of growth at 25 µM [2]: 100%; pIC50 [3]: < 3.59; selectivity ratio [4]: > 71.1
NC1=NS(=O)(=O)Nc2nc(Cc3ccccc3)[nH]c21	17.7	4.79 to 4.90	59.7	> 31	pIC50 [10]: 4.64; Activity [12]: Non-Toxic; Activity [13]: Non-Toxic; pIC50 [14]: < 4.60
NC1=NS(=O)(=O)N(Cc2ccccc2)c2nc(-c3ccccc3)[nH]c21		4.53	41.6		
CN1c2nc(-c3ccccc3)[nH]c2C(N)=NS1(=O)=O	11.3	4.78	58	7.7	pIC50 [9]: 3.89; inhibition [16]: 27.4%; Activity [12]: Non-Toxic; Activity [13]: Non-Toxic; pIC50 [14]: < 4.60
NC1=NS(=O)(=O)Nc2nc(C3CCCCC3)[nH]c21	54.8	4.79 to 4.90	72.3	> 25	pIC50 [10]: 4.92; inhibition of growth at 25 µM [2]: 0%; pIC50 [3]: < 3.59; selectivity ratio [4]: > 102; pIC50 [14]: 5.60; Activity [15]: inactive
